ChEMBL document CHEMBL1671628, “Cell density and cell aging as factors modulating antifungal resistance of Candida albicans biofilms” (2008)
In brackets after ≈: the same amount, converted by molar mass.

Tests used:
Candida albicans [1] = experiment: Antifungal activity against 48 hrs cultures of 10^7 cells/ml biofilm-derived Candida albicans BF-1 planktonic cells hrs by XTT reduction method; format: functional; details: BF-1, 48 h
In short: (§1)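 Biofilms grown from 1 × 10^7 cells/ml (YNB + 100 mM glucose, 1.5 h adherence, 37°C, 75 rpm) for 24 or 48 h, washed, scraped and moved to wells of serially double-diluted drugs. Incubated with drug 24 or 48 h, then XTT–menadione read at 490 nm. MIC50 = 50% reduction versus drug-free control.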

Candida albicans [2] = experiment: Antifungal activity against 10^3 cells/ml Candida albicans ATCC 90028 by NCCLS method; format: functional
In short: (§2)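 Planktonic broth microdilution per NCCLS (CLSI): inoculum from 24-h SDA cultures adjusted to 0.5 McFarland at 520 nm, diluted in RPMI 1640 to about 0.5 × 10^3 to 2.5 × 10^3 cells/ml. Cells exposed to twofold drug dilutions, incubated 35°C for 48 h, then MIC read. Three separate occasions.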

Candida albicans [3] = experiment: Antifungal activity against 24 hrs cultures of 10^7 cells/ml biofilm-derived Candida albicans BF-1 planktonic cells hrs by XTT reduction method; format: functional; details: BF-1, 24 h
In short: (§3)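 Biofilms grown 24 or 48 h from 1 × 10^7 cells/ml were washed, scraped and transferred into plates of twofold serially diluted drugs. They were incubated 24 or 48 h. MIC was read by XTT reduction (3 h at 37°C in the dark, A490 minus blank) as 50% reduction vs drug-free control.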

Candida albicans [4] = experiment: Antifungal activity against 10^7 cells/ml Candida albicans ATCC 90028 planktonic cells by XTT reduction assay; format: functional
In short: (§4)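 High-density planktonic suspensions (10^7 or 10^8 cells/ml) added to serially double-diluted drugs as in the NCCLS setup, run in parallel in RPMI 1640 + 2% glucose and YNB + 100 mM glucose. Viability read by XTT (1 mg/ml) with menadione (0.4 mM stock, 5:1), 3 h dark at 37°C, A490 minus blank wells. MIC50 = lowest concentration giving 50% reduction versus drug-free control.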

Candida albicans [5] = experiment: Antifungal activity against 10^8 cells/ml Candida albicans ATCC 90028 planktonic cells by XTT reduction assay; format: functional; in short: as §4
Candida albicans [6] = experiment: Antifungal activity against 10^8 cells/ml Candida albicans SC5314 planktonic cells by XTT reduction assay; format: functional; in short: as §4
Candida albicans [7] = experiment: Antifungal activity against 48 hrs cultures of 10^7 cells/ml Candida albicans ATCC 90028 biofilms by XTT reduction method; format: functional; details: ATCC 90028, 48 h
In short: (§5)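 Washed late-exponential cells at 1 × 10^7 cells/ml in YNB + 100 mM glucose were adhered 1.5 h at 37°C with shaking at 75 rpm, washed, then grown 24 or 48 h at 37°C, 75 rpm. Biofilms were washed and exposed 24 or 48 h at 37°C to twofold dilutions in RPMI + 2% glucose. Read by XTT at A490. MIC50 is 50% reduction vs drug-free control. Three experiments, four replicates.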

Candida albicans [8] = experiment: Antifungal activity against 24 hrs cultures of 10^7 cells/ml Candida albicans ATCC 90028 biofilms by XTT reduction assay; format: functional; details: ATCC 90028, 24 h; in short: as §5
Candida albicans [9] = experiment: Antifungal activity against 48 hrs cultures of 10^7 cells/ml Candida albicans BF-1 biofilms by XTT reduction method; format: functional; details: BF-1, 48 h; in short: as §5
Candida albicans [10] = experiment: Antifungal activity against 24 hrs cultures of 10^7 cells/ml Candida albicans SC5314 biofilms by XTT reduction assay; format: functional; details: SC5314, 24 h; in short: as §5
Candida albicans [11] = experiment: Antifungal activity against 24 hrs cultures of 10^7 cells/ml Candida albicans BF-1 biofilms by XTT reduction method; format: functional; details: BF-1, 24 h; in short: as §5
Candida albicans [12] = experiment: Antifungal activity against 24 hrs cultures of 10^7 cells/ml biofilm-derived Candida albicans ATCC 90028 planktonic cells hrs by XTT reduction method; format: functional; details: ATCC 90028, 24 h; in short: as §1
Candida albicans [13] = experiment: Antifungal activity against 10^3 cells/ml Candida albicans SC5314 by NCCLS method; format: functional; in short: as §2
Candida albicans [14] = experiment: Antifungal activity against 10^5 cells/ml wild-type Candida albicans BF-1 by EUCAST method; format: functional
In short: (§6)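 EUCAST AFST planktonic broth microdilution: RPMI 1640 plus 2% glucose, inoculum 0.5 × 10^5 to 2.5 × 10^5 cells/ml, twofold drug dilutions. Performed on three different occasions.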

Candida albicans [15] = experiment: Antifungal activity against 48 hrs cultures of 10^8 cells/ml wild-type Candida albicans BF-1 biofilms by XTT reduction assay; details: BF-1, 48 h
Candida albicans [16] = experiment: Antifungal activity against 48 hrs cultures of 10^7 cells/ml biofilm-derived Candida albicans ATCC 90028 planktonic cells hrs by XTT reduction method; format: functional; details: ATCC 90028, 48 h; in short: as §3
Candida albicans [17] = experiment: Antifungal activity against 24 hrs cultures of 10^7 cells/ml Candida albicans BF-1 planktonic cells by XTT reduction method; format: functional; details: BF-1, 24 h
In short: (§7)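 Age-matched planktonic cultures were grown from the same 1 × 10^7 cells/ml YNB + 100 mM glucose suspension under the biofilm conditions for 24 or 48 h. They were tested against twofold drug dilutions by XTT reduction (3 h at 37°C in the dark, A490 minus blank). MIC50 is 50% reduction vs drug-free control.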

Candida albicans [18] = experiment: Antifungal activity against 48 hrs cultures of 10^7 cells/ml Candida albicans BF-1 planktonic cells by XTT reduction method; format: functional; details: BF-1, 48 h; in short: as §7
Candida albicans [19] = experiment: Antifungal activity against 10^5 cells/ml Candida albicans ATCC 90028 by EUCAST method; format: functional; in short: as §6
Candida albicans [20] = experiment: Antifungal activity against 48 hrs cultures of 10^8 cells/ml Candida albicans ATCC 90028 biofilms by XTT reduction assay; details: ATCC 90028, 48 h
Candida albicans [21] = experiment: Antifungal activity against 48 hrs cultures of 10^7 cells/ml Candida albicans ATCC 90028 planktonic cells by XTT reduction method; format: functional; details: ATCC 90028, 48 h; in short: as §7
Candida albicans [22] = experiment: Antifungal activity against 24 hrs cultures of 10^7 cells/ml wild-type Candida albicans BF-1 biofilms by XTT reduction assay; format: functional; details: BF-1, 24 h; in short: as §5
Candida albicans [23] = experiment: Antifungal activity against 24 hrs cultures of 10^7 cells/ml Candida albicans ATCC 90028 planktonic cells by XTT reduction method; format: functional; details: ATCC 90028, 24 h
In short: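 Standard 1 × 10^7 cells/ml suspension in YNB + 100 mM glucose propagated planktonically 24 h alongside age-matched biofilms, then exposed to twofold drug dilutions. Metabolic activity read by XTT–menadione reduction, 3 h dark, 37°C, A490 background-subtracted. MIC50 is the 50% reduction point versus drug-free control.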

Candida albicans [24] = experiment: Antifungal activity against 10^3 cells/ml wild-type Candida albicans BF-1 by NCCLS method; format: functional; in short: as §2
Candida albicans [25] = experiment: Antifungal activity against 24 hrs cultures of 10^7 cells/ml Candida albicans ATCC 90028 biofilms by XTT reduction method; format: functional; details: ATCC 90028, 24 h; in short: as §5
Candida albicans [26] = experiment: Antifungal activity against 10^8 cells/ml wild-type Candida albicans BF-1 planktonic cells by XTT reduction assay; format: functional
In short: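 Planktonic suspensions at 1 × 10^8 cells/ml added to twofold serial drug dilutions in 96-well plates (NCCLS format). Run in parallel in RPMI 1640 + 2% glucose and YNB + 100 mM glucose. Readout by XTT reduction: XTT–menadione in PBS, 3 h at 37°C in the dark, A490 minus blank. MIC50 is 50% reduction vs drug-free control.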

Candida albicans [27] = experiment: Antifungal activity against 10^7 cells/ml wild-type Candida albicans BF-1 planktonic cells by XTT reduction assay; format: functional; in short: as §4
Candida albicans [28] = experiment: Ratio of MIC for 10^8 cells/ml wild-type Candida albicans BF-1 to MIC for 10^7 cells/ml wild-type Candida albicans BF-1 grown as planktonic cells; format: functional; in short: as §4

Structure (SMILES) | MIC (Candida albicans [1]) [µg/mL] | MIC (Candida albicans [2]) [µg/mL] | MIC (Candida albicans [3]) [µg/mL] | MIC (Candida albicans [4]) [µg/mL] | MIC (Candida albicans [5]) [µg/mL] | MIC (Candida albicans [6]) [µg/mL] | MIC (Candida albicans [7]) [µg/mL] | MIC (Candida albicans [8]) [µg/mL] | MIC (Candida albicans [9]) [µg/mL] | MIC (Candida albicans [10]) [µg/mL] | MIC (Candida albicans [11]) [µg/mL] | MIC (Candida albicans [12]) [µg/mL] | MIC (Candida albicans [13]) [µg/mL] | MIC (Candida albicans [14]) [µg/mL] | MIC (Candida albicans [15]) [µg/mL] | MIC (Candida albicans [16]) [µg/mL] | MIC (Candida albicans [17]) [µg/mL] | MIC (Candida albicans [18]) [µg/mL] | MIC (Candida albicans [19]) [µg/mL] | MIC (Candida albicans [20]) [µg/mL] | also measured
C[C@@H]1[C@H](O)[C@@H](C)/C=C/C=C/C=C/C=C/C=C/C=C/C=C/[C@H](O[C@@H]2O[C@H](C)[C@@H](O)[C@H](N)[C@@H]2O)C[C@@H]2O[C@](O)(C[C@@H](O)C[C@@H](O)[C@H](O)CC[C@@H](O)C[C@@H](O)CC(=O)O[C@H]1C)C[C@H](O)[C@H]2C(=O)O [AMPHOTERICIN B] | 3.75 (≈ 4.06 µM) | 0.23 (≈ 0.249 µM) | 1.87 (≈ 2.02 µM) | 0.23 (≈ 0.249 µM) | 0.46 (≈ 0.498 µM) | 0.46 (≈ 0.498 µM) | 16 (≈ 17.3 µM) | 15 (≈ 16.2 µM) | 32 (≈ 34.6 µM) | 32 (≈ 34.6 µM) | 32 (≈ 34.6 µM) | 0.46 (≈ 0.498 µM) | 0.23 (≈ 0.249 µM) | 0.23 (≈ 0.249 µM) | 30 (≈ 32.5 µM) | 1.87 (≈ 2.02 µM) | 0.93 (≈ 1.01 µM) | 0.93 (≈ 1.01 µM) | 0.23 (≈ 0.249 µM) | 15 (≈ 16.2 µM) | MIC (Candida albicans [21]): 0.46 µg/mL (≈ 0.498 µM); MIC (Candida albicans [22]): 30 µg/mL (≈ 32.5 µM); MIC (Candida albicans [23]): 0.46 µg/mL (≈ 0.498 µM); MIC (Candida albicans [24]): 0.23 µg/mL (≈ 0.249 µM); MIC (Candida albicans [25]): 16 µg/mL (≈ 17.3 µM); MIC (Candida albicans [26]): 0.93 µg/mL (≈ 1.01 µM); MIC (Candida albicans [27]): 0.46 µg/mL (≈ 0.498 µM)
CC[C@H](C)C[C@H](C)CCCCCCCCC(=O)N[C@H]1C[C@@H](O)[C@@H](NCCN)NC(=O)[C@@H]2[C@@H](O)CCN2C(=O)[C@H]([C@H](O)CCN)NC(=O)[C@H]([C@H](O)[C@@H](O)c2ccc(O)cc2)NC(=O)[C@@H]2C[C@@H](O)CN2C(=O)[C@H]([C@@H](C)O)NC1=O [CASPOFUNGIN] | 0.2 (≈ 0.183 µM) | 0.2 (≈ 0.183 µM) | 0.4 (≈ 0.366 µM) | 0.2 (≈ 0.183 µM) | 0.2 (≈ 0.183 µM) | 0.2 (≈ 0.183 µM) | 100 (≈ 91.5 µM) | 100 (≈ 91.5 µM) | > 100 | > 100 | > 100 | 0.2 (≈ 0.183 µM) | 0.2 (≈ 0.183 µM) | 0.2 (≈ 0.183 µM) | > 100 | 0.4 (≈ 0.366 µM) | 0.4 (≈ 0.366 µM) | 0.4 (≈ 0.366 µM) | 0.2 (≈ 0.183 µM) | 100 (≈ 91.5 µM) | MIC (Candida albicans [21]): 0.4 µg/mL (≈ 0.366 µM); MIC (Candida albicans [22]): > 100 µg/mL; MIC (Candida albicans [23]): 0.2 µg/mL (≈ 0.183 µM); MIC (Candida albicans [24]): 0.2 µg/mL (≈ 0.183 µM); MIC (Candida albicans [25]): 100 µg/mL (≈ 91.5 µM); MIC (Candida albicans [26]): 0.4 µg/mL (≈ 0.366 µM); MIC (Candida albicans [27]): 0.2 µg/mL (≈ 0.183 µM)
Nc1nc(=O)[nH]cc1F [FLUCYTOSINE] | > 420 | 0.8 (≈ 6.2 µM) | > 420 | 6.5 (≈ 50.4 µM) | > 420 | > 420 | > 420 | > 420 | > 420 | > 420 | > 420 | > 420 | 0.8 (≈ 6.2 µM) | 0.8 (≈ 6.2 µM) | > 420 | > 420 | > 420 | > 420 | 0.8 (≈ 6.2 µM) | > 420 | Ratio (Candida albicans [28]): >1000; MIC (Candida albicans [21]): > 420 µg/mL; MIC (Candida albicans [22]): > 420 µg/mL; MIC (Candida albicans [23]): > 420 µg/mL; MIC (Candida albicans [24]): 0.8 µg/mL (≈ 6.2 µM); MIC (Candida albicans [25]): > 420 µg/mL; MIC (Candida albicans [26]): > 420 µg/mL; MIC (Candida albicans [27]): 6.5 µg/mL (≈ 50.4 µM)
